Assay results as given in ChEMBL document CHEMBL4834423, “Discovery of AG-270, a First-in-Class Oral MAT2A Inhibitor for the Treatment of Tumors with Homozygous MTAP Deletion” (J Med Chem, 2021).

Columns and labels:
[1] = Protein binding in monkey plasma assessed as unbound fraction; format: ADME, cell-free, Macaca mulatta; settings: rhesus monkey
[2] = Protein binding in mouse plasma assessed as unbound fraction; format: ADME, cell-free
[3] = Oral bioavailability in monkey at 5 mg/kg; format: ADME, organism-based, Macaca mulatta; settings: rhesus monkey, in vivo
[4] = target: T1, Solute carrier organic anion transporter family member 1B1 (Homo sapiens, UniProt Q9Y6L6); experiment: Inhibition of OATP1B1 (unknown origin); format: ADME
T1 sequence (Q9Y6L6 whole entry): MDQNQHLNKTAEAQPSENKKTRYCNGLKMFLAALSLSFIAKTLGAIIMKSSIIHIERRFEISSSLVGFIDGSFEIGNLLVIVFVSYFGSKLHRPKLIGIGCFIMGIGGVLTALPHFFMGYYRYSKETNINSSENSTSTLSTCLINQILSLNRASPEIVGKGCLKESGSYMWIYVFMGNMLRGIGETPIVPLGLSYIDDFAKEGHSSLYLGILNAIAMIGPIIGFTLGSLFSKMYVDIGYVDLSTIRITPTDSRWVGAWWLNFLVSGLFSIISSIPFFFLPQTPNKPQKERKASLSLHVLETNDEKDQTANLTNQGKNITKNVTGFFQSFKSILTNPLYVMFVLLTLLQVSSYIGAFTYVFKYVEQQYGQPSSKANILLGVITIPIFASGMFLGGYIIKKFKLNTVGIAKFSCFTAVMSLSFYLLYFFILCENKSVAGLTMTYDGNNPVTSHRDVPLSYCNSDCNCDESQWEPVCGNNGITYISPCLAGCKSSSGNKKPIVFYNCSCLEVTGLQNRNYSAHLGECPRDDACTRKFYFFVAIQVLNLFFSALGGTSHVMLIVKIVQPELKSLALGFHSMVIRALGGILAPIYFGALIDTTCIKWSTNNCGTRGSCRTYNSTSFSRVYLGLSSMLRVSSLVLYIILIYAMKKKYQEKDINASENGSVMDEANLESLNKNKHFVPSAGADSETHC

Cytochrome P450 3A4 [5] = target: T2, Cytochrome P450 3A4 (Homo sapiens, UniProt P08684); experiment: Inhibition of CYP3A4 (unknown origin); format: ADME
Cytochrome P450 2D6 [6] = target: T3, Cytochrome P450 2D6 (Homo sapiens, UniProt P10635); experiment: Inhibition of CYP2D6 (unknown origin); format: ADME
Cytochrome P450 2B6 = target: T4, Cytochrome P450 2B6 (Homo sapiens, UniProt P20813); experiment: Inhibition of CYP2B6 (unknown origin) assessed as inactivation relative to control; format: ADME
T4 sequence (P20813 whole entry): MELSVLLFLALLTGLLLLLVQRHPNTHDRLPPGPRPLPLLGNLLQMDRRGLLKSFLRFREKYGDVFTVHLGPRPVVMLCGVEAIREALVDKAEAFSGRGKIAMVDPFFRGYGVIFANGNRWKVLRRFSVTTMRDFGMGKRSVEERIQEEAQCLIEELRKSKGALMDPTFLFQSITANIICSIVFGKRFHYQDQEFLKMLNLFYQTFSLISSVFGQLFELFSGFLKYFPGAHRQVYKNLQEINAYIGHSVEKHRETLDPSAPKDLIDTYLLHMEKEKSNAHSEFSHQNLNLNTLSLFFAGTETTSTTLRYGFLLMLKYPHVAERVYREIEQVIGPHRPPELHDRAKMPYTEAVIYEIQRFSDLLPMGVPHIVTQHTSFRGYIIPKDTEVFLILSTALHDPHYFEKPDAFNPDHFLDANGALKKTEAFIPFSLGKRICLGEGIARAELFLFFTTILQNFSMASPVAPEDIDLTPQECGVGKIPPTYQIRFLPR

Cytochrome P450 3A4 [7] = target: T2, Cytochrome P450 3A4; experiment: Inhibition of CYP3A4 (unknown origin) assessed as inactivation relative to control; format: ADME
Cytochrome P450 2C9 = Cytochrome P450 2C9 (Homo sapiens, UniProt P11712); experiment: Inhibition of CYP2C9 (unknown origin) assessed as inactivation relative to control; format: ADME
Cytochrome P450 2D6 [8] = target: T3, Cytochrome P450 2D6; experiment: Inhibition of CYP2D6 (unknown origin) assessed as inactivation relative to control; format: ADME
KP-4 [9] = experiment: Anticancer activity in MTAP-null human KP-4 cells xenografted mouse model assessed as inhibition of SAM production at 10 mg/kg, po qd treated for 38 days relative to control; format: functional; settings: KP-4, po, 912 h, time 38 day
Outline: (§1)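 Subcutaneous KP4 MTAP-null xenograft mice, 12 per arm (60 animals), dosed orally once daily on days 24−38 at 10−200 mg/kg. Tumor SAM levels and plasma compound exposure were monitored; plasma sampled up to 24 h after the last dose. Mean tumor volume and body weight change were tracked; error bars are SEM.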

KP-4 [10] = experiment: Anticancer activity in MTAP-null human KP-4 cells xenografted mouse model assessed as inhibition of SAM production at 200 mg/kg, po qd treated for 38 days relative to control; format: functional; settings: KP-4, po, 912 h, time 38 day; outline: as §1
cells = settings: Homo sapiens, HCT-116, 72 h

T2 sequence (P08684 whole entry): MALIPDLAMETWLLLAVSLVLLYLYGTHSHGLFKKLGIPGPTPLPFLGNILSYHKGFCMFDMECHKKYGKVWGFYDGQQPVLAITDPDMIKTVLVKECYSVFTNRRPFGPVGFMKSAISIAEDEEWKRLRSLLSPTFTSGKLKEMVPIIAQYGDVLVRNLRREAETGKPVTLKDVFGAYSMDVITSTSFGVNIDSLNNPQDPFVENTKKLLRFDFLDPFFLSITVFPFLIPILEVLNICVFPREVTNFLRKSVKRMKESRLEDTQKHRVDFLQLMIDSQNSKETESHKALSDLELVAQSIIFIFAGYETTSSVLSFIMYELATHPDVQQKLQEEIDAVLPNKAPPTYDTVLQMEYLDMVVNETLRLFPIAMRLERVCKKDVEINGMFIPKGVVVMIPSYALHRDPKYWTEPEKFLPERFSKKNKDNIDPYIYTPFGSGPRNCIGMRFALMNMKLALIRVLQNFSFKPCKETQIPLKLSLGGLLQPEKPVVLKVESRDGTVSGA
T3 sequence (P10635 whole entry): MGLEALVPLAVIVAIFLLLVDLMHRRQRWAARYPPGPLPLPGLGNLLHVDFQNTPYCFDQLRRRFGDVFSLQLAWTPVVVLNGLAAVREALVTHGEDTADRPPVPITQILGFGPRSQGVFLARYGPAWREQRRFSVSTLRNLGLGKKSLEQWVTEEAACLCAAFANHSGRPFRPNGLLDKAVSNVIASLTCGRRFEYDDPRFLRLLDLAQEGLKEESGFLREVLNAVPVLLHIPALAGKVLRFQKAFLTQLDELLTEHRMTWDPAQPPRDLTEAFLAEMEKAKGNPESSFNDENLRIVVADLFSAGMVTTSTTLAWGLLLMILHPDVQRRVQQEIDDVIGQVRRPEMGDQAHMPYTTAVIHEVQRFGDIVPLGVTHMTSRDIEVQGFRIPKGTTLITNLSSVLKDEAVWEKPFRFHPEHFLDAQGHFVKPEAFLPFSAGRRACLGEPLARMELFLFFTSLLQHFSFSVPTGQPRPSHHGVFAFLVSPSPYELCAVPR
Sequence of Cytochrome P450 2C9 (P11712 whole entry): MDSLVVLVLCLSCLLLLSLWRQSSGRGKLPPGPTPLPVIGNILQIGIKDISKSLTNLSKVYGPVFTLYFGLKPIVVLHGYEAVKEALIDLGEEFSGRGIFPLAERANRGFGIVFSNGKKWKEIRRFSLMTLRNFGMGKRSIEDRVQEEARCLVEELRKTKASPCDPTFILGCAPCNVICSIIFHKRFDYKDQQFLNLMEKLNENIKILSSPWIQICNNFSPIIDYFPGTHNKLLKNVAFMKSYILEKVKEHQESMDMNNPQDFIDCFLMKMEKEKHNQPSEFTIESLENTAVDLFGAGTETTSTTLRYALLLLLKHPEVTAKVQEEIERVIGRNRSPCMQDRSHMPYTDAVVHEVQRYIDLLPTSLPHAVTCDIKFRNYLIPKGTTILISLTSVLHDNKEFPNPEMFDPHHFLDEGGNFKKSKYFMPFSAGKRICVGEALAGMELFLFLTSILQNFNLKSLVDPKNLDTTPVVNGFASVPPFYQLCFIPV

fraction unbound [1]: 0.011
fraction unbound [2]: 0.0028
bioavailability [3]: 31%
IC50 [4]: 2.1 µM
IC50 (Cytochrome P450 3A4 [5]): > 10 µM
IC50 (Cytochrome P450 2D6 [6]): > 10 µM
INH (Cytochrome P450 2B6): > 3.6 µM
INH (Cytochrome P450 3A4 [7]): > 50 µM
INH (Cytochrome P450 2C9): > 50 µM
INH (Cytochrome P450 2D6 [8]): > 50 µM
IC50 (cells): 20 µM
Compound: COc1ccc(-c2c(Nc3ccccn3)[nH]c3c(C4=CCCCC4)c(-c4ccccc4)nn3c2=O)cc1
inhibition in vivo at 10 mg/kg (KP-4 [9]): 33.4%
inhibition in vivo at 200 mg/kg (KP-4 [10]): 81.1%
